The text below walks through data of ChEMBL document CHEMBL1938232 (Bioorg Med Chem, 2012).

Data set [1] addresses Vascular endothelial growth factor receptor 2 (Homo sapiens, UniProt P35968). As to the kind of experiment: Inhibition of KDR using Bio-Gastrintide as substrate by TR-FRET assay in presence of 50 uM of ATP. A general note: In TR-FRET formats the signal depends on donor and acceptor labels being close together.
Data set [2] concerns the target Mast/stem cell growth factor receptor Kit (Homo sapiens, UniProt P10721). Description: Inhibition of KIT using Bio-HER2tide as substrate by TR-FRET assay in presence of 50 uM of ATP.
Data set [3] concerns the target Hepatocyte growth factor receptor (Homo sapiens, UniProt P08581). As to the kind of experiment: Inhibition of MET using Bio-HER2tide as substrate by TR-FRET assay in presence of 50 uM of ATP.
For data set [4], the system named is KARPAS-299. Description: Antiproliferative activity against human KARPAS299 cells after 96 hrs by cell counting assay. Conditions: KARPAS-299, 96 h. Format: functional, cell-based. A digest of the protocol: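 KARPAS-299 cells exposed to a range of compound concentrations for 96 h. Growth inhibition read by Cell Counting Kit-8.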
A short description of data set [5]: Clearance in human liver microsomes assessed as per mg of protein after 30 mins by LC/MS analysis. Format: ADME, Microsome. Particulars: read-out: CLH. The essentials: (§1)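 1 µM compound incubated at 37 °C for 30 min with liver microsomes (0.5 mg protein/mL) in 50 mM phosphate buffer pH 7.4 with 1 mM NADPH. Reaction stopped with threefold volume of acetonitrile and centrifuged. Remaining compound in supernatant quantified by LC/MS.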
A general note: Liver microsomes are vesicles of endoplasmic reticulum, rich in cytochrome P450 enzymes.

The nature of data set [6]: Clearance in mouse liver microsomes assessed as per mg of protein after 30 mins by LC/MS analysis. Conditions: read-out: CLH. Format: ADME, Microsome. A digest of the protocol:
as §1

Data set [7] addresses ALK tyrosine kinase receptor (Homo sapiens, UniProt Q9UM73).
Data set [8] relates to KARPAS-299. As to the kind of experiment: Antitumor activity against human KARPAS299 cells expressing NPM-ALK xenografted mouse model assessed as tumor growth inhibition at 20 mg/kg, po. Format: functional. Particulars: read-out: GI.
Another data set has as its system NCI-H2228. Description: Antitumor activity against human NCI-H2228 cells expressing EML4-ALK xenografted mouse model assessed as tumor growth inhibition at 20 mg/kg, po. It is filed as functional. Conditions: read-out: GI. For orientation: Xenograft models place foreign cells or tissue in a host animal.
Data set [9] in a line: Oral bioavailability in Sprague-Dawley rat at 1 mg/kg. Particulars: in vivo. It is filed as ADME, organism-based. The essentials: (§2)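 Sprague–Dawley rats, n = 3 per group, dosed po or iv at 1 mg/kg in 10% N,N-dimethylacetamide, 20% HP-β-CD and 0.02 M HCl in water. Heparinized blood taken at 0.08–72 h after iv and 0.50–72 h after po. Plasma analysed by LC–MS/MS.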
A short description of data set [10]: Oral bioavailability in cynomolgus monkey at 0.5 mg/kg. Particulars: in vivo. It is filed as ADME, organism-based, Macaca fascicularis. A digest of the protocol: (§3)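 Fasted cynomolgus monkeys, n = 2 per group, dosed po or iv at 0.5 mg/kg in 10% DMSO, 20% HP-β-CD and 0.02 M HCl in water. Heparinized blood sampled at 0.08–48 h after iv and 0.50–48 h after po. Plasma quantified by LC–MS/MS.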

Data set [11] can be described thus: AUC in Sprague-Dawley rat at 1 mg/kg, po. Also noted: dose 1 mg/kg, route oral. It is filed as ADME, organism-based. Conditions: plasma. A digest of the protocol:
as §2

The nature of data set [12]: AUC in cynomolgus monkey at 0.5 mg/kg, po. It is filed as ADME, organism-based, Macaca fascicularis. Also noted: dose 0.5 mg/kg, route oral. Conditions: plasma. The essentials: as §3
The nature of data set [13]: Cmax in Sprague-Dawley rat at 1 mg/kg, po. Conditions: in vivo. Set-up: dose 1 mg/kg, route oral. It is filed as ADME, organism-based. The essentials: as §2
The nature of data set [14]: Cmax in cynomolgus monkey at 0.5 mg/kg, po. It is filed as ADME, organism-based, Macaca fascicularis. Set-up: dose 0.5 mg/kg, route oral. Particulars: in vivo. The essentials: as §3
The nature of data set [15]: Half life in Sprague-Dawley rat at 1 mg/kg, po. Format: ADME, organism-based. Set-up: dose 1 mg/kg, route oral. Conditions: in vivo. A digest of the protocol:
as §2

Data set [16] can be described thus: Total clearance in Sprague-Dawley rat at 1 mg/kg, iv. Also noted: dose 1 mg/kg, route intravenous. Format: ADME, organism-based. Particulars: in vivo. The essentials:
as §2

Data set [17] in a line: Total clearance in cynomolgus monkey at 0.5 mg/kg, iv. It is filed as ADME, organism-based, Macaca fascicularis. Set-up: dose 0.5 mg/kg, route intravenous. Particulars: in vivo. The essentials:
as §3

The nature of data set [18]: Volume of distribution at steady state in Sprague-Dawley rat at 1 mg/kg, iv. It is filed as ADME, organism-based. Also noted: dose 1 mg/kg, route intravenous. Conditions: in vivo, read-out: Vdss. The essentials:
as §2

Data set [19] in a line: Volume of distribution at steady state in cynomolgus monkey at 0.5 mg/kg, iv. Conditions: in vivo, read-out: Vdss. It is filed as ADME, organism-based, Macaca fascicularis. Set-up: dose 0.5 mg/kg, route intravenous. A digest of the protocol: as §3
A short description of data set [20]: Half life in Sprague-Dawley rat at 1 mg/kg, iv. It is filed as ADME, organism-based. Set-up: dose 1 mg/kg, route intravenous. Particulars: in vivo. A digest of the protocol: as §2
The nature of data set [21]: in vivo. Conditions: cynomolgus monkey, po, 0.5 mg/kg.
Data set [22] in a line: in vivo. Particulars: cynomolgus monkey, iv, 0.5 mg/kg.
In another data set the test system is Mus musculus. Description: Toxicity in human NCI-H2228 cells expressing EML4-ALK xenografted mouse model assessed as body weight loss at 20 mg/kg, po. Conditions: in vivo.

Chain of ALK tyrosine kinase receptor (Q9UM73 whole entry): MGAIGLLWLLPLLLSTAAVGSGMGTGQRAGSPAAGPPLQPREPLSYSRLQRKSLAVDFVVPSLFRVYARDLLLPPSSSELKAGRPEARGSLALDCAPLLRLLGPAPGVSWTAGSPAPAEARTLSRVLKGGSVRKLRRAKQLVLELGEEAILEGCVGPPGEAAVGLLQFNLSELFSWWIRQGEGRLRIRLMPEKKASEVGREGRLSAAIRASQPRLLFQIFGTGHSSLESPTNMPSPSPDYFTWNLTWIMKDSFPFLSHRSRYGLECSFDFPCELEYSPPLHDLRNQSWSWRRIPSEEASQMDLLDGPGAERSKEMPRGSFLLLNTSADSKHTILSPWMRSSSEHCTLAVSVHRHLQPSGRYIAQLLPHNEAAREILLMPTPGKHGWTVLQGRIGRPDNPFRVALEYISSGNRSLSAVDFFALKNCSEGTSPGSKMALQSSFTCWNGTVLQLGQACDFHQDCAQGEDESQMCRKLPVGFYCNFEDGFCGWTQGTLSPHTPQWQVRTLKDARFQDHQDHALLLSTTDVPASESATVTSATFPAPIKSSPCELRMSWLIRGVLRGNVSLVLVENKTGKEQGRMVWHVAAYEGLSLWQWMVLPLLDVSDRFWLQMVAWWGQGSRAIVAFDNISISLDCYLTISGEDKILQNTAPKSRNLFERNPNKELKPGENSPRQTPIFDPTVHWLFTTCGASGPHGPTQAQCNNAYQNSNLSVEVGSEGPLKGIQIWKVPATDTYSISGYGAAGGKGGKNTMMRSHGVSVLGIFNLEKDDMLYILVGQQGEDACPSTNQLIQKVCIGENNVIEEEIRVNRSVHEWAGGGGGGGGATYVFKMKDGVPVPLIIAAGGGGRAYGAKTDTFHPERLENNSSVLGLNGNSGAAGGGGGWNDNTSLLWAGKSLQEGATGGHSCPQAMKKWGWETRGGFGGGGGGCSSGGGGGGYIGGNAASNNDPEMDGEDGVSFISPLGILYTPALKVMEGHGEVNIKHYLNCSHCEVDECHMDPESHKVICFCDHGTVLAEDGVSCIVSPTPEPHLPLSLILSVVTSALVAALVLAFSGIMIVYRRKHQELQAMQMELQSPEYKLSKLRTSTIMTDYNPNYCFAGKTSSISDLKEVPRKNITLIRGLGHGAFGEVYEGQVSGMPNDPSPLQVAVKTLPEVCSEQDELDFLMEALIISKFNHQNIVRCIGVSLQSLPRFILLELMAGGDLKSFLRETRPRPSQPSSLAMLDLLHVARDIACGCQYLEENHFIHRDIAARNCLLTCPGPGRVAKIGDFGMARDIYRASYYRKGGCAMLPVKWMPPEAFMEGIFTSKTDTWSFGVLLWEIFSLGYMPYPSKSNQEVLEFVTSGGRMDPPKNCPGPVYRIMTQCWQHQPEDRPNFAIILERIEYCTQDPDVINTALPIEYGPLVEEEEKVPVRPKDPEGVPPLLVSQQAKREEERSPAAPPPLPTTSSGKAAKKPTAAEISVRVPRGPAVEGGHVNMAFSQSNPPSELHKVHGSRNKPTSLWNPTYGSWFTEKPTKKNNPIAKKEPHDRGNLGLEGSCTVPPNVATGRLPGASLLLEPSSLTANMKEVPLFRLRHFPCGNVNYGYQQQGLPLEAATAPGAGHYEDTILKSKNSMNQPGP
Chain of Mast/stem cell growth factor receptor Kit (P10721 whole entry): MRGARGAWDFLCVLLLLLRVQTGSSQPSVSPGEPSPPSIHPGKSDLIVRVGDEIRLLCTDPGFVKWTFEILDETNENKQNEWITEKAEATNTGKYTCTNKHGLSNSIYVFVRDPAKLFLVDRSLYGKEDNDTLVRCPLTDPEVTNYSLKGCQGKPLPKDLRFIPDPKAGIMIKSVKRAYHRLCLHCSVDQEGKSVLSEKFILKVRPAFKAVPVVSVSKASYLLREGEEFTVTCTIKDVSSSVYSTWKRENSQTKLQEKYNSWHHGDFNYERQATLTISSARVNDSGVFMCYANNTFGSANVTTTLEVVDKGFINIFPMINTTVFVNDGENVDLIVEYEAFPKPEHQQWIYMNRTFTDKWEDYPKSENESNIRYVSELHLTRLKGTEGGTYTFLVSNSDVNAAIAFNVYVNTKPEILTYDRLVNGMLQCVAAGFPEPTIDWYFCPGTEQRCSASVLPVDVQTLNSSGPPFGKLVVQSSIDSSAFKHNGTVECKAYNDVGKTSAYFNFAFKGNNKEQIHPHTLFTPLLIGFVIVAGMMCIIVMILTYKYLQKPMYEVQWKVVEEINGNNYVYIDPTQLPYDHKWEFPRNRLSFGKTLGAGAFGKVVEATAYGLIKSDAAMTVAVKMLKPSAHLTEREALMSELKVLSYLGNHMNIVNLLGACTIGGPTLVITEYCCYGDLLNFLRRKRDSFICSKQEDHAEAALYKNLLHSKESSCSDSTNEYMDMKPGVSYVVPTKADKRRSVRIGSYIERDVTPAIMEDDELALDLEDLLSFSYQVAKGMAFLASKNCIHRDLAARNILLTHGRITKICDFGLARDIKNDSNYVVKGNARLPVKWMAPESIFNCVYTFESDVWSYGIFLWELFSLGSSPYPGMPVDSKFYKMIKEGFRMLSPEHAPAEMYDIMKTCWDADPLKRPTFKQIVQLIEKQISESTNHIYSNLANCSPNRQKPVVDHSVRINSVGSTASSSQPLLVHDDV
Chain of Hepatocyte growth factor receptor (P08581 whole entry): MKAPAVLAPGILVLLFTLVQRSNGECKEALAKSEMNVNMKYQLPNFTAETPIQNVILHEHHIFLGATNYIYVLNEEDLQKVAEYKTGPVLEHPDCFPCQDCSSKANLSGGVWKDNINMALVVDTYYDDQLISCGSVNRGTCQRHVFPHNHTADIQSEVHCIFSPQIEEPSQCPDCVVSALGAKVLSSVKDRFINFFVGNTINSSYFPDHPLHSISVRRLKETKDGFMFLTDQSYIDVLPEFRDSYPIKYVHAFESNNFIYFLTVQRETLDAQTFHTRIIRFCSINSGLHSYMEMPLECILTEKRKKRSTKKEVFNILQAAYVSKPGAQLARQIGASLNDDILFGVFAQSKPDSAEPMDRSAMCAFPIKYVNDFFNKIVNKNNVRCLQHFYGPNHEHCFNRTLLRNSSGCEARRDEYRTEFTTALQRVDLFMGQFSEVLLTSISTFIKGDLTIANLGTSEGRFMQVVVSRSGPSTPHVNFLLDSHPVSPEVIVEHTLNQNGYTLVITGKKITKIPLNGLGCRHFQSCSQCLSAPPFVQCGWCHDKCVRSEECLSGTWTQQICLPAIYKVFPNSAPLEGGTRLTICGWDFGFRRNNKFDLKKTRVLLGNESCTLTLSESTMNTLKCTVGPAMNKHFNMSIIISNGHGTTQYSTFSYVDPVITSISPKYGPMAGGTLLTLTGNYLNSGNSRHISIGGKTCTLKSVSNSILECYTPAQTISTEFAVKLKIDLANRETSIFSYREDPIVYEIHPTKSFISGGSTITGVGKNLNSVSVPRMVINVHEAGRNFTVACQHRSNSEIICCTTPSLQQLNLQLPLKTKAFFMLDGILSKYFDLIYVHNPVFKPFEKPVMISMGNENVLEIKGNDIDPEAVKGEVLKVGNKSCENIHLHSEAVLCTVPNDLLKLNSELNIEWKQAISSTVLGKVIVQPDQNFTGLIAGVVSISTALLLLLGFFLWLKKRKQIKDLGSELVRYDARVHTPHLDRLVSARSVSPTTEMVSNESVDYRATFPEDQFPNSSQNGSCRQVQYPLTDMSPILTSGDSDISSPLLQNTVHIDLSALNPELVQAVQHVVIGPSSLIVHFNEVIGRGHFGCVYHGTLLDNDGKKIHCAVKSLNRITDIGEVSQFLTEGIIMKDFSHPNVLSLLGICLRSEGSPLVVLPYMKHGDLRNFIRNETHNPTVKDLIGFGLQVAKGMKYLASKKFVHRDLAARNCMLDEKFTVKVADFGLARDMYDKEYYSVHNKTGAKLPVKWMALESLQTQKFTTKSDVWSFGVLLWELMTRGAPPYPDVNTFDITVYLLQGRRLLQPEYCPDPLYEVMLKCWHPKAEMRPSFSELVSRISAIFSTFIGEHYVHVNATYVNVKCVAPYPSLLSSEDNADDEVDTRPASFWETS

A word on the IC50: it is the midpoint of a concentration-inhibition curve. On to `CC1(C)c2ccc(N3CCN(C4COC4)CC3)cc2C(=O)c2c1[nH]c1cc(C#N)ccc21`, for which the concentration for half-maximal inhibition (IC50) in data set [1] was over 5 µM; in data set [2] it was over 5 µM; in data set [3], over 5 µM; in the data set with KARPAS-299 [4], 0.151 µM. Besides, the microsomal CLint turned out to be 14.2 µL/min/mg in data set [5] and 20.6 µL/min/mg in data set [6].

Take `CC1(C)c2cc(N3CCC(N4CCOCC4)CC3)ccc2C(=O)c2c1[nH]c1cc(C#N)ccc21`: the 50% inhibitory concentration (IC50) in data set [7] is 0.016 µM; in data set [1], 0.759 µM; in data set [2], 2.99 µM; in data set [3] it was over 5 µM; with KARPAS-299 [4], 0.0265 µM. The microsomal CLint in data set [5] turned out to be 106 µL/min/mg; in data set [6] it was 72 µL/min/mg.

In the case of `CCc1cc2c(cc1N1CCN(C3CC3)CC1)C(C)(C)c1[nH]c3cc(C#N)ccc3c1C2=O`, the half-inhibitory concentration (IC50) in data set [7] is 0.0052 µM; in data set [1] it was 4.21 µM; in data set [2], over 5 µM; in [3], over 5 µM; in the data set with KARPAS-299 [4] it was 0.0458 µM. The microsomal CLint in data set [5] turned out to be 22.1 µL/min/mg; in data set [6], 3.3 µL/min/mg.

Turning to `Cc1cc2c(cc1N1CCC(N3CCOCC3)CC1)C(C)(C)c1[nH]c3cc(C#N)ccc3c1C2=O`, the IC50 is 0.186 µM in data set [1], 1.06 µM in data set [2], over 5 µM in data set [3] and 0.0048 µM in the data set with KARPAS-299 [4]. Moreover, the microsomal CLint was 23 µL/min/mg in data set [5] and 15.8 µL/min/mg in data set [6].

As for `CC1(C)c2ccc(C3CCN(C4COC4)CC3)cc2C(=O)c2c1[nH]c1cc(C#N)ccc21`, the IC50 in [7] is 0.067 µM; in [1] it was 2.52 µM; in data set [2] it was over 5 µM; in data set [3] it was over 5 µM; in the data set with KARPAS-299 [4] it was 0.0869 µM. In addition, the microsomal CLint in data set [5] and in data set [6] was 38.6 µL/min/mg each time.

Consider `CC1(C)c2ccc(C3CCN(C4CC4)CC3)cc2C(=O)c2c1[nH]c1cc(C#N)ccc21`, for which the IC50 in data set [7] was 0.044 µM; in data set [1], 0.882 µM; in [2], over 5 µM; in data set [3], over 5 µM; in the data set on KARPAS-299 [4] it was 0.121 µM. Besides, the microsomal CLint in [5] came to 59.1 µL/min/mg; in data set [6] it was 20 µL/min/mg.

On to `CCCc1cc2c(cc1N1CCC(N3CCOCC3)CC1)C(C)(C)c1[nH]c3cc(C#N)ccc3c1C2=O`, for which the concentration for half-maximal inhibition (IC50) in [7] is 0.0011 µM; in data set [1], over 5 µM; in data set [2], over 5 µM; in [3], over 5 µM; with KARPAS-299 [4], 0.0261 µM. The microsomal CLint was determined as 17.1 µL/min/mg in data set [5] and 58.5 µL/min/mg in [6].

A word on the bioavailability: it is the share of a dose that reaches the circulation, judged against a reference dose that is usually intravenous. As a reminder, the AUC is the area under the concentration-time curve, a measure of exposure. The term Cmax denotes the highest concentration seen after dosing. Broadly, the half-life is the time needed for the level to fall by half in the phase considered. As usually defined, the clearance is the rate of elimination divided by the concentration. As to `CCc1cc2c(cc1N1CCC(N3CCOCC3)CC1)C(C)(C)c1[nH]c3cc(C#N)ccc3c1C2=O` [ALECTINIB], the IC50 was over 5 µM in data set [2], over 5 µM in data set [3] and 0.003 µM with KARPAS-299 [4]. Also, the microsomal CLint in data set [5] came to 17.7 µL/min/mg; in data set [6], 8.7 µL/min/mg. Besides, the inhibition in vivo at 20 mg/kg worked out at 119% with KARPAS-299 [8] and 168% in the data set with NCI-H2228. Besides, the bioavailability in data set [9] amounted to 65.2%; in [10], 50.4%. Further, the figures for the exposure (AUC) in data set [11] and in data set [12] were 1400 ng·h/mL and 696 ng·h/mL, respectively. The maximum concentration (Cmax) came out at 60.8 ng/mL in data set [13] and 55.8 ng/mL in [14]. For the same molecule, the half-life is 12.6 h in data set [15], 17.8 h in [20], 8.38 h in the data set “in vivo [21]” and 10.4 h in “in vivo [22]”. Further, the clearance in [16] is 7.79 mL/min/kg; in data set [17], 6.04 mL/min/kg. For the same molecule, the Vd was found to be 9.33 L/kg in data set [18] and 5.28 L/kg in data set [19]. Besides, the Activity entry in the data set on Mus musculus was “Non-toxic”.

Turning to `CC1(C)c2ccc(N3CCN(C4CC4)CC3)cc2C(=O)c2c1[nH]c1cc(C#N)ccc21`, the IC50 in data set [7] is 0.233 µM; in data set [1], over 5 µM; in data set [2], over 5 µM; in data set [3], over 5 µM; with KARPAS-299 [4] it was 0.238 µM. The microsomal CLint in data set [5] is 16.4 µL/min/mg; in data set [6], 24.9 µL/min/mg.

As for `CCc1cc2c(cc1N1CCN(C3COC3)CC1)C(C)(C)c1[nH]c3cc(C#N)ccc3c1C2=O`, the half-inhibitory concentration (IC50) in data set [1], in data set [2] and in [3] was over 5 µM throughout.

On to `CCc1cc2c(cc1N1CCN(C3CCC3)CC1)C(C)(C)c1[nH]c3cc(C#N)ccc3c1C2=O`, for which the IC50 in data set [7] is 0.0024 µM; in data set [1], 3.12 µM; in [2], over 5 µM; in data set [3], over 5 µM; in the data set with KARPAS-299 [4], 0.0224 µM. Also, the microsomal CLint came out at 15.6 µL/min/mg in [5] and 4.4 µL/min/mg in data set [6].
